Assay outcomes deposited in PubChem by several laboratories.
In the library only some 4.6% were active in any assay of this set; here they are far more common.
Mdm2 ligase inh – MDM2-luciferase reporter signal enhancers, primary screen, MDM2 E3 ligase inhibitor project, cell-based, luminescence, 1536-well; E3 ubiquitin-protein ligase Mdm2 (Homo sapiens), Q00987; cell-based MDM2 ubiquitination luciferase reporter, 2 h; 0 = plate control, 100 = twice control, blank-subtracted; signal enhancement, % at 5 µM; hit rate 0.11% among 210,000; AID 1230, 2008;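 active = signal enhancement of 30% or more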;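 also: luminescence tracks abundance of the self-degrading MDM2-luciferase fusion protein; higher signal means inhibition of MDM2 E3 ligase activity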
Target sequence (Q00987 whole entry, looked up, the tested form may be a part): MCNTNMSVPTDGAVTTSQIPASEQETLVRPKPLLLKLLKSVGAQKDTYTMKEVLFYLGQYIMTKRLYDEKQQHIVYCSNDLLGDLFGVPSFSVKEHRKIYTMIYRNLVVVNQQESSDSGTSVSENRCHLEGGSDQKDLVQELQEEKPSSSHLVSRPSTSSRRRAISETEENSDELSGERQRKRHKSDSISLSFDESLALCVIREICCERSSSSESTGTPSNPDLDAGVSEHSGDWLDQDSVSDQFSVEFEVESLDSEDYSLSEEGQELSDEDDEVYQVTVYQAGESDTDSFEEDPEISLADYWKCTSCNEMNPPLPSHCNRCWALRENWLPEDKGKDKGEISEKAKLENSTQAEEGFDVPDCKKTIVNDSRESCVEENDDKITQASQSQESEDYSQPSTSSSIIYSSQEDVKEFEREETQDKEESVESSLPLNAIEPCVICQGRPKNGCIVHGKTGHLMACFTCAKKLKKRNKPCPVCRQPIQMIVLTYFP
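test system = mammalian cells stably expressing self-ubiquitinating, self-degrading MDM2 E3–luciferase fusion | quantity = 2000 cells/well | incubation = cell settling 4 h, compound treatment 2 h, both 37 °C | signal = luminescence with SteadyLite reagent, 15 min at room temperature | evaluation = % enhancement relative to plate controls after blank subtraction | benchmarks = plate controls and plate blanks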
p97 inhibitor – inhibitors of human p97 ATPase, primary screen, biochemical | recombinant p97 ATPase, Kinase-Glo ATP luminescence, 3 h | Transitional endoplasmic reticulum ATPase (Homo sapiens), P55072 | inhibition, % at 8 µM | hit rate 0.42% among 220,000; in the data active = inhibition above about 15%;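 also: 0% = DMSO vehicle and 100% = wells lacking enzyme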
APP 5'UTR act – activators of APP 5'UTR luciferase reporter, primary screen, SH-SY5Y cells. SH-SY5Y APP 5'UTR luciferase reporter, luminescence; zero percent = DMSO vehicle wells. activation, % at 2 µM. hit rate 1% among 190,000;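 active = activation above a set limit, based on mean plus 3 SD of controls, cut at about 140% in these data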
Wee1 stabilizer – Wee1 degradation inhibitors, primary screen, cell-based, HeLa, Wee1K328M-luciferase, luminescence. reporter increase, % at 5 µM. HeLa Luc-Wee1K328M stability; 100% = proteasome inhibitor MG132 effect. hit rate 1.2% among 220,000. Wee1-like protein kinase (Homo sapiens), P30291;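 active = activation above the mean of all tested compounds plus 3 SD, set per screening run, cut at about 8.8% in these data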;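 also: cells exposed to compound for 20 h before luminescence read; 0% = DMSO alone and 100% = MG132 at 30 µM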
NF-kB neuron act – activators of NF-kB expression in neurons, primary screen, cell-based, HTS | human neuronal cells, NF-kB reporter expression; active compounds read high | fold change at 12.5 µM | hit rate 1.6% among 190,000; in the data active = fold change above about 3.3
STAT1 act – STAT1 signaling activators, primary screen, cell-based, HTS, luciferase reporter; hit rate 2.6% among 200,000; AID 932, 2007; activation (% of control), % at 5.5 µM; NIH 3T3 STAT1-luciferase reporter, IFN-gamma, luminescence; 100% = IFN-gamma alone, no compound;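 active = activation above the screen-wide mean activation plus 3 SD, cut at about 130% in these data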;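 also: raw ratio to IFN-gamma control signal so 100% means no change and 0% no light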
p97 inh conf – p97 ATPase inhibitors, retest, confirmation, biochemical | shares compounds with p97 inhibitor | recombinant p97 ATPase, Kinase-Glo ATP luminescence | inhibition, % at 8 µM | hit rate 44% among 760;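 active = percent inhibition of p97 ATPase above a set limit, the primary screen's mean plus 3 SD, cut at about 15% in these data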;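 also: 0% = DMSO wells and 100% = wells lacking p97 protein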
Active calls of the source: *.

Screening Cc1ccc(N2C(=O)Nc3ccccc3C2(O)C(=O)N2CCN(c3ccccn3)CC2)cc1C (centres undefined) returned Mdm2 ligase inh 3, p97 inhibitor 7, APP 5'UTR act 2, Wee1 stabilizer 0, NF-kB neuron act 1.1 and STAT1 act 109.
COC(=O)c1ccccc1NC(=S)NC(=O)C1CCCCC1 was read as Mdm2 ligase inh -10, p97 inhibitor 18*, APP 5'UTR act -3, Wee1 stabilizer 0, NF-kB neuron act 0.89, STAT1 act 95 and p97 inh conf 19*.
Screening Cc1cc(C(=O)N/N=C/c2cc(Br)ccc2OC(=O)c2ccccc2Cl)n[nH]1 returned Mdm2 ligase inh 2, p97 inhibitor 18*, APP 5'UTR act -22, Wee1 stabilizer 3, NF-kB neuron act 0.86, STAT1 act 95 and p97 inh conf 35*.
Screening CC(=O)C1=C(C)OC2(O)c3ccccc3C(=O)C12O (centres undefined) returned Mdm2 ligase inh -8, p97 inhibitor 20*, Wee1 stabilizer 3 and p97 inh conf 8.
For Cn1cc([N+](=O)[O-])c(C(=O)Nc2nccs2)n1 the results were Mdm2 ligase inh -3, p97 inhibitor 17*, APP 5'UTR act -9, Wee1 stabilizer 5, NF-kB neuron act 0.8, STAT1 act 98 and p97 inh conf 7.
Screening O=C(/C=C/c1ccco1)Nc1cccc(C(=O)Nc2ccccc2C(=O)O)c1 returned Mdm2 ligase inh -4, p97 inhibitor 46*, Wee1 stabilizer 11* and p97 inh conf 30*.
`CCCCCCc1cc2cc(S(=O)(=O)c3ccc(F)c(Cl)c3)c(=O)oc2cc1O` gave Mdm2 ligase inh -13, p97 inhibitor -3, APP 5'UTR act 25, Wee1 stabilizer -3, NF-kB neuron act 0.43 and STAT1 act 93.
Clc1ccc(-n2ncc3c(NCCCn4ccnc4)ncnc32)cc1 was read as Mdm2 ligase inh -27, p97 inhibitor -4, APP 5'UTR act -11, Wee1 stabilizer 1, NF-kB neuron act 1.9 and STAT1 act 124.
`COc1ccc(C(Nc2ccc(S(=O)(=O)NCC3CCCO3)cc2)C(=O)NC(C)(C)C)cc1OC` (centres undefined) gave Mdm2 ligase inh -10, p97 inhibitor 1, APP 5'UTR act -15, Wee1 stabilizer -1, NF-kB neuron act 1.2 and STAT1 act 106.
For CCCCCC[n+]1c(-c2ccccc2)csc1Nc1ccccc1 the results were Mdm2 ligase inh -2, p97 inhibitor 8, APP 5'UTR act 2, Wee1 stabilizer 4, NF-kB neuron act 1.3 and STAT1 act 103.
Screening O=C(O)c1ccc(N/N=C/c2ccc3nccnc3c2)cc1 returned Mdm2 ligase inh -85, p97 inhibitor -22 and Wee1 stabilizer -4.
For CC(C)(C)c1nc2c(Br)cc(Br)cc2c(=O)o1 the results were Mdm2 ligase inh 12, p97 inhibitor -2, APP 5'UTR act -11, Wee1 stabilizer -2, NF-kB neuron act 1.3 and STAT1 act 104.
`COc1ccc(CCn2c3c(c(=O)[nH]c2=O)C(NC(=O)c2cccs2)(C(F)(F)F)C(=O)N3)cc1OC` (centres undefined) gave Mdm2 ligase inh -23, p97 inhibitor 27*, APP 5'UTR act 17, Wee1 stabilizer -1, NF-kB neuron act 0.99, STAT1 act 102 and p97 inh conf 8.
Nc1nnc(-c2ccc(F)cc2)s1 was read as Mdm2 ligase inh -1, p97 inhibitor 1, APP 5'UTR act 7, Wee1 stabilizer 0, NF-kB neuron act 1.2 and STAT1 act 103.
For Cc1[nH][nH]c(=O)c1C(c1ccc(-c2cccc(Cl)c2)o1)c1c(C)[nH][nH]c1=O the results were p97 inhibitor 36*, Wee1 stabilizer 2 and p97 inh conf 34*.
